The record followed here is article PMC7781011 (Journal of Inflammation Research, 2020).

Residue numbers refer to the chain shown, from its start.

One experiment concerns the target T1, mouse mPGES-1 (Mus musculus, UniProt Q9JM51).
T1 sequence (Q9JM51 1-153): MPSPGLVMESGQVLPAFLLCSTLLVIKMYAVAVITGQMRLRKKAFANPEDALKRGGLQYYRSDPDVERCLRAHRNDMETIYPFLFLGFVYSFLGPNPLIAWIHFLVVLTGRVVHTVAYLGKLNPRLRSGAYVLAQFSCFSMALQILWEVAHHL
Briefly: Cell-free mPGES-1 assay. Type of experiment: biochemical. The method in brief:
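Enzyme in 15 mM Tris-HCl pH 7.4 with 1 mM GSH, preincubated 20 min with compound (0.1–100 µM); plate held 15 min at 20°C. PGH2 (final 2.8 µM) added, 45 s at room temperature, then stopped with SnCl2 in 1N HCl. PGE2 by ELISA, in triplicate, % inhibition versus untreated. Human enzyme from E. coli or commercial; mouse enzyme from vas deferens/seminal vesicles. IC50 by four-parameter nonlinear regression.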

The target of another experiment is T2, rat mPGES-1 (Rattus norvegicus, UniProt Q9JHF3).
T2 sequence (Q9JHF3 1-153): T1 sequence (Q9JM51 1-153) with P2T, P4L, S10N, G11S, M38V, Y60C, L122M, L126I, S137A
The experiment can be described thus: Cell-free mPGES-1 assay. Type of experiment: biochemical. Conditions: IC50 mPGES-1, cell-free.

The target of a further experiment is T3, human 5-LOX (Homo sapiens, UniProt P09917).
T3 sequence (P09917 1-674): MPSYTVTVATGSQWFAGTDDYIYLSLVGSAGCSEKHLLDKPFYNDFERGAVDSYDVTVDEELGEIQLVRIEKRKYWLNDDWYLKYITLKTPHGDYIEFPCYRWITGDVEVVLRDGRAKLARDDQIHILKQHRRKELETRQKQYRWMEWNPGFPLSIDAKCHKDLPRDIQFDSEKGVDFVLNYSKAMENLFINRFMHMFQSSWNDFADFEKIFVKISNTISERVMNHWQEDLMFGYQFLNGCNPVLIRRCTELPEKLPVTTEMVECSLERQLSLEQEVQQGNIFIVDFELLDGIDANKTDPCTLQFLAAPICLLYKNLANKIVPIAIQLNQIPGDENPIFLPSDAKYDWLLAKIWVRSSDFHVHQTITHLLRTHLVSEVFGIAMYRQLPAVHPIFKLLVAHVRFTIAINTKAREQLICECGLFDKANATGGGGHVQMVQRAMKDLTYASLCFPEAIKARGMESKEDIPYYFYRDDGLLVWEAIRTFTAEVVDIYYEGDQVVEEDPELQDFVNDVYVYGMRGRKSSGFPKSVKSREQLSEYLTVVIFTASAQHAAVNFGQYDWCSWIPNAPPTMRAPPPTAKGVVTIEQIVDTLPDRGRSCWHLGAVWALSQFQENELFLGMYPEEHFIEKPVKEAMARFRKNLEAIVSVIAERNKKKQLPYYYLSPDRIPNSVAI
The experiment can be described thus: Cell-free fluorometric 5-LOX assay. Type of experiment: biochemical. Conditions: IC50 5-LOX.

The next experiment concerns the target T4, rat COX-1 (Rattus norvegicus, UniProt Q63921).
T4 sequence (Q63921 27-602): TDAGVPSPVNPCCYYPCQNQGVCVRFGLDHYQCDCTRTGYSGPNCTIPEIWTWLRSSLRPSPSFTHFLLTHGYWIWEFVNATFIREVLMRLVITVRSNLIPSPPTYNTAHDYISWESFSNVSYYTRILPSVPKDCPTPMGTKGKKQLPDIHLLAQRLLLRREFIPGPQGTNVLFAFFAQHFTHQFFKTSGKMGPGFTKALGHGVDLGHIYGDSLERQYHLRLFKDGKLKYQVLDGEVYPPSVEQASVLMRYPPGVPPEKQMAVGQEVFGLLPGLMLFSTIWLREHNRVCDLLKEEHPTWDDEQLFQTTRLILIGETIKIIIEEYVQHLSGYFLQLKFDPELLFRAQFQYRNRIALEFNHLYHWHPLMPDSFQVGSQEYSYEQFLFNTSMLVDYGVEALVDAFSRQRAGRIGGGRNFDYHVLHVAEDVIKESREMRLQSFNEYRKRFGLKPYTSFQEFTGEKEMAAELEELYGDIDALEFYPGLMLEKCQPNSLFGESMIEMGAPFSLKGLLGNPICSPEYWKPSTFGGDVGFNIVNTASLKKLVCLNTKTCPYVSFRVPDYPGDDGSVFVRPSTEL
Briefly: Cell-free fluorometric COX-1 assay. Type of experiment: biochemical.

The target in another experiment is T5, rat COX-2 (Rattus norvegicus, UniProt P35355).
T5 sequence (P35355 18-604): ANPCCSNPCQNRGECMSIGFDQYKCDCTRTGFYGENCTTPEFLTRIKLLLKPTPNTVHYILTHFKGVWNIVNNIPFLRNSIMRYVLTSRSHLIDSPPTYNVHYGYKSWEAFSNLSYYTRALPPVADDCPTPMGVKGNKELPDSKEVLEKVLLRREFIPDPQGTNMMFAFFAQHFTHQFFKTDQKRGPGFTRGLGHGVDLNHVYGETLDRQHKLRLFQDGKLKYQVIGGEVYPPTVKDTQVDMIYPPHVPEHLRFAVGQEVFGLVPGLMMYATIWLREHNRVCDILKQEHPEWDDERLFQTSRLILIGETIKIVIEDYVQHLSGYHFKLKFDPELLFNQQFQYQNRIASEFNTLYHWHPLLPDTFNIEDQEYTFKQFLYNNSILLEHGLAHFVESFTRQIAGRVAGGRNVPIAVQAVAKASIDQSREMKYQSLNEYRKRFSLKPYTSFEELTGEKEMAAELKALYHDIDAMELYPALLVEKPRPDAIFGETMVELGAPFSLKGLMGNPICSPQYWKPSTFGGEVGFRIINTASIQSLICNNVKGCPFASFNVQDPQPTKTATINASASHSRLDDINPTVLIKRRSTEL
The experiment can be described thus: Cell-free fluorometric COX-2 assay. Type of experiment: biochemical.

Experiment [1] relates to PGE2 production in LPS-stimulated macrophages of humans, mice, and rats. Briefly: PGE2 production in LPS-stimulated macrophages, range over species. Type of experiment: cell-based. Conditions: Macrophage, read-out: IC50 range PGE2 production. In short, it runs like this:
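Human macrophages derived from THP-1 monocytes with PMA. Rat/mouse peritoneal macrophages collected by lavage with ice-cold DMEM, selected by glass adherence (1 h, 37°C), Trypan-blue checked. Cells in DMEM+10% FBS at 10,000 (96-well) or 40,000 (24-well) per well, given non-toxic compound doses, then LPS 10 µg/mL for 24 h. PGE2, PGI2 and LTB4 measured in supernatant. IC50 by four-parameter nonlinear regression.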

Setting [2] is: cell-free, rat, up to the tested range of 1 mM.

Turning to `CC1(C)Cc2c(-c3ccccc3)c(-c3ccc(Cl)cc3)c(CC(=O)O)n2C1` [Licofelone, reference compound], the IC50 – broadly, the concentration at which inhibition is half-maximal – against mouse mPGES-1 was over 15000 nM; at rat mPGES-1 it was 12300 nM; at human 5-LOX, 2130 nM; against rat COX-1 it was 1810 nM; against rat COX-2, 3260 nM; in experiment [1] it was 560 to 1310 nM.

Consider `CC1(C)Cc2c(-c3ccccc3)c(-c3ccc(Cl)cc3)c(CC(=O)NCC(=O)O)n2C1` [LFA-9, 2-[[2-[2-(4-chlorophenyl)-6,6-dimethyl-1-phenyl-5,7-dihydropyrrolizin-3-yl]acetyl]amino]acetic acid], for which the IC50 at mouse mPGES-1 is 520 nM; on rat mPGES-1 it was 1400 nM; against human 5-LOX, 2750 nM; in experiment [1], 470 to 780 nM. The “inhibition of COX-1 activity” value on rat COX-1 (setting [2]) is given as “did not show inhibition”. Moreover, on rat COX-2 (setting [2]), the “inhibition of COX-2 activity” value was “did not show inhibition”.
